Hits are enriched below; roughly 1.6% of the tested compounds scored in any of these assays.
S100A4 MyoIIA: inhibitors of human S100A4 binding to myosin IIA peptide; P26447; S100A4/TAMRA-MyoIIA peptide fluorescence polarization; inhibition, % at 10.7 µM; hit rate 0.14% among 360,000;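 active means mean inhibition of at least 70% across replicates, with every replicate also reaching that level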
Target sequence (P26447 whole entry, looked up): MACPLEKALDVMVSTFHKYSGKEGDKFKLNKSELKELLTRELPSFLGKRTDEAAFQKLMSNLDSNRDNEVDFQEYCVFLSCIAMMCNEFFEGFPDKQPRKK
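Compound dosing: one dose per compound; test system: human S100A4 monomer with TAMRA-labelled myosin IIA peptide; probe or stimulus: TAMRA-labelled myosin IIA heavy-chain peptide probe, 5 nM; medium: HEPES buffer with Ca2+, pH 7.2; schedule: 5 min incubation before reading; benchmarks: neutral control DMSO, positive control TFP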
dFosB act-1: mouse delta FosB homodimer activation; P13346; activation, % at 25 µM; purified delta FosB, TAMRA-CDK5 oligo fluorescence polarization; percent of positive-control signal above neutral wells; AID 493131; hit rate 0.99% among 340,000;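 active means mean activation above about 17%, with every replicate also reaching it, limit read from the data, passing the limit was not always enough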
Target sequence (P13346 whole entry, looked up): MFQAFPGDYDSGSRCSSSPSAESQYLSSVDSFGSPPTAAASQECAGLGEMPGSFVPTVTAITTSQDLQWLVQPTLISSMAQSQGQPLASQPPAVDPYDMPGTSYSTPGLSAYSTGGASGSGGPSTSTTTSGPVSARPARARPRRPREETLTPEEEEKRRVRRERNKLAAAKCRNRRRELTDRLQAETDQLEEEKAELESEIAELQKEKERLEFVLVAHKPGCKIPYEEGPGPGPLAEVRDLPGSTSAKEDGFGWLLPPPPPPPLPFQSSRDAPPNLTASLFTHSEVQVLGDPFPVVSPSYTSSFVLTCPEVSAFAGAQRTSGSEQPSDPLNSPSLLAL
SR-BI uptake up: activators of SR-BI mediated HDL lipid uptake; CHO ldlA[mSR-BI] cells, DiI-HDL uptake fluorescence, 3 h; 100 = double the neutral-control signal; activation, % at 12.5 µM; hit rate 0.096% among 320,000; AID 504775;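 active means mean replicate activation of at least 60% and every replicate at or above 60%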;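 further: 0% = median plate neutral-control signal and 100% = twice that signal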
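Material – SR-BI-overexpressing, LDLR-lacking CHO cells · Medium – BSA-supplemented, HEPES-buffered Ham's F12, pH 7.4 · Doses – single concentration · Times – compound with DiI-HDL co-incubation, 3 h at 37 °C · Measured by – bottom-read fluorescence, 550/595 nm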
SR-BI DiI inh: mouse SR-BI HDL lipid transfer inhibition | ldlA[mSR-BI] CHO cells, DiI-HDL uptake fluorescence, 3 h | inhibition, % at 12.5 µM | hit rate 0.96% among 320,000 | AID 488896;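 active means mean replicate inhibition of at least 70% and a set share of replicates each scoring 70 or more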;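 further: 0% = median of neutral control wells and 100% = median of positive control wells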
RAD54 inh: inhibitors of human RAD54 branch migration; Q92698; RAD54 Holliday junction branch migration, FAM/BHQ fluorescence; inhibition, % at 10.4 µM; hit rate 0.14% among 360,000; AID 602329;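 active means mean normalized replicate activity at least 40 and at least half of replicates scoring 40 or more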;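 further: 0% = median of neutral control wells and 100% = median of positive control wells; inhibitors cause a drop in the FAM fluorescence signal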
PvdQ inh: blocks Pseudomonas aeruginosa PvdQ acylase activity | purified PvdQ acylase, fluorescence plate reader | inhibition, % at 10 µM | hit rate 0.063% among 340,000 | AID 488965; in the data active means inhibition above about 30%, passing the limit was not always enough;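 further: 0% = vehicle neutral wells and 100% = reference inhibitor wells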
dFosB act-2: activators of mouse delta FosB homodimer DNA binding | 2,400 tested, under 10 active | AID 588690 | activation, % at 24.9 µM | purified delta FosB, TAMRA-CDK5 oligo fluorescence polarization; normalised: neutral wells 0, positive control 100 | shares compounds with dFosB act-1;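 active means highest replicate activation at or above 34% and every replicate reaching that threshold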;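 further: higher polarization means more probe DNA bound by delta FosB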
* hit, by the source's call; ? = inconclusive; nt = no result shown.

SMILES	S100A4 MyoIIA	dFosB act-1	SR-BI uptake up	SR-BI DiI inh	RAD54 inh	PvdQ inh	dFosB act-2
CCOC(=O)N1CCN(C2=Nc3cccc4cccc2c34)CC1	nt	21.8*	-2.3	2.3	43.8	5.5	0.0
CCCNC(=O)C[C@H]1CC[C@H]2[C@H](COc3ccc(NC(=O)c4ccccc4)cc3C(=O)N2C)O1	-58.1	nt	nt	nt	-8.4	nt	nt
COc1ccccc1CC(=O)Nc1ccc([N+](=O)[O-])cc1O	1.0	24.0*	-26.0	26.0	nt	-5.9	-6.3
O=C(NNC(=O)c1cc2ccccc2cc1O)Nc1ccc(F)cc1F	6.8	30.0*	-38.7	38.7	-3.8	-2.4	-9.7
O=C1CN(S(=O)(=O)Cc2ccccc2)C[C@@H]2[C@H](c3ccc(C#Cc4ccccc4)cc3)[C@H](CO)N12	5.6	nt	nt	nt	nt	nt	nt
O=C(Nc1ccc(NC(=O)c2cc3ccccc3o2)cc1)c1ccc2c(c1)OCCO2	1.5	42.5*	-73.2	73.2*	nt	-1.9	-1.1
CC(=O)c1sc(NC(=O)c2ccc(Cl)cc2)nc1C	-3.3	34.4*	nt	nt	nt	-2.9	1.8
C#CCOCCOCCOCCNc1nc(N2CCN(C(=O)[C@H](CCCCN)n3cc([C@@H](N)C(C)CC)nn3)CC2)nc(N2CCN(C(=O)[C@H](CCCCN)n3cc([C@@H](N)CC(C)C)nn3)CC2)n1 (stereo partly specified)	-4.5	27.9*	7.7	-7.7	35.5	-17.6	?
O=c1[nH]c(/C=C/c2ccc(OC(F)F)cc2)nc2c1cnn2-c1ccccc1	nt	65.3*	13.0	-13.0	nt	-13.3	1.0
Cc1ccc2nc(NC(=O)CN(C)S(=O)(=O)c3cccc4nsnc34)sc2c1	nt	20.6*	-52.7	52.7	-12.7	4.0	1.7
Nc1[nH]n2c(=O)cc(-c3ccccc3)nc2c1N=Nc1ccc(S(N)(=O)=O)cc1	1.0	-24.1	-2.2	2.2	nt	12.7	nt
O=C(Nc1ccc2c(c1)C(=O)NC2=O)c1cccc(Cl)c1	8.9	25.3*	-3.0	3.0	-17.9	-12.3	1.5
O=C(NCCN1CCCCC1)[C@H]1[C@H](CO)[C@H]2Cn3c(cccc3=O)[C@H]2N1Cc1ccccn1	-15.6	nt	nt	nt	-5.9	nt	nt
Cc1cccc(NC(=O)Cn2cc(C(=O)C3CC3)c3ccccc32)c1C	-1.4	21.2*	-15.5	15.4	7.1	8.7	1.8
CC(C)NC(=O)N(C)C[C@@H]1Oc2cc(C#Cc3ccc(F)cc3)ccc2S(=O)(=O)N([C@@H](C)CO)C[C@@H]1C	-6.2	nt	nt	nt	0.9	nt	nt
CC(=O)Nc1ccc(-c2cc(-c3ccc(NC(C)=O)cc3)nc(-c3ccc(NC(C)=O)cc3)n2)cc1	-3.2	54.1*	19.4	-19.4	4.9	-9.2	0.3
COc1ccccc1C(=O)N1C[C@H]2[C@@H](c3ccccc31)[C@H](CO)N2C(=O)C1CCCC1	-73.6	nt	nt	nt	-8.8	nt	nt
O=C(Nc1ccccc1)c1cccc(C(F)(F)F)c1	nt	-2.0	-1.2	1.2	nt	-7.1	nt
O=C(Nc1ccc(Cl)c(Cl)c1)c1ccc(Cl)c(Cl)c1	15.2	32.8*	-66.6	66.6	-3.6	-12.0	1.5
CCn1c(SCC(=O)Nc2ccc(NC(C)=O)cc2)nc2c([nH]c3ccccc32)c1=O	-18.4	39.2*	-6.2	6.2	5.6	0.6	-0.5
COc1ccccc1CNC(=O)COC(=O)c1cc2ccccc2o1	-6.1	30.8*	18.8	-18.8	-2.9	-18.2	2.9
O=C(NCC(c1ccco1)N1CCCC1)c1ccc(Cl)c(S(=O)(=O)N2CCc3ccccc32)c1 (stereo unspecified)	-12.2	22.5*	-8.5	8.5	4.6	5.2	4.9
CCc1nn(CC(=O)NCCC2=CCCCC2)c(=O)c2cc3cc(F)ccc3n12	0.8	40.6*	-1.8	1.8	1.7	-13.8	-5.7
O=C(Nc1nc(-c2ccc(F)cc2)cs1)c1cccnc1	-2.4	34.4*	-47.0	47.0	3.1	-9.3	1.3
O=C(Nc1ccc(S(=O)(=O)N2C[C@@H]3C[C@@H](C2)c2cccc(=O)n2C3)cc1)c1ccc(F)cc1	-4.3	-7.1	-16.7	16.7	-0.4	-9.5	nt
